Activity calls are given as the source filed them. No cut-off for these calls is given here.
What was measured:
[1] = AUC in Sprague-Dawley rat at 1 mg/kg, ip; format: ADME, organism-based; set-up: dose 1 mg/kg, route intraperitoneal; details: plasma
[2] = Half life in Sprague-Dawley rat at 5 mg/kg, ip; format: ADME, organism-based; set-up: dose 5 mg/kg, route intraperitoneal; details: in vivo
Plasmodium falciparum [3] = assay: Antimalarial activity against Plasmodium falciparum W2 by automated image mining based cytological profiling assay; format: functional, organism-based
In short: (§1)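 Parasite cultures in 384-well format, read by automated imaging. Infected erythrocytes detected by DAPI nuclear staining against WGA-AlexaFluor 488 host-cell stain, and viability by Mitotracker Red CMXRos. Total culture parasitaemia quantified. EC50 given as mean±SD of two independent experiments, each in duplicate.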

[4] = Tmax in Sprague-Dawley rat at 5 mg/kg, ip; format: ADME, organism-based; set-up: dose 5 mg/kg, route intraperitoneal; details: in vivo
Plasmodium falciparum [5] = assay: Antimalarial activity against Plasmodium falciparum HB3 by automated image mining based cytological profiling assay; format: functional; in short: as §1
Plasmodium chabaudi [6] = assay: Antimalarial activity against Plasmodium chabaudi infected in BALB/c mouse assessed as reduction in accumulation of ring-stage parasites level at 3 to 30 mg/kg, ip treated on day 1 to day 3 post-infection measured on day 4 post-infection by Giemsa staining based light microscopy; format: functional, organism-based
In short: (§2)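 Groups of five BALB/c mice infected i.p. with 2 × 10^7 P. chabaudi-parasitized erythrocytes. Day 1 pre-treatment parasitaemia read from tail-blood thin smears, then i.p. dosing at 0.03, 0.3, 3, 10 or 30 mg/kg, repeated for two more days. Day 4 parasitaemia scored by light microscopy of Giemsa-stained thin smears; dose-response evaluated by probit analysis.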

[7] = Half life in Sprague-Dawley rat at 1 mg/kg, ip; format: ADME, organism-based; set-up: dose 1 mg/kg, route intraperitoneal; details: in vivo
[8] = Selectivity index, ratio of CC50 for human HepG2 cells to EC50 for Plasmodium falciparum; format: toxicity, cell-based; details: read-out: Ratio CC50/EC50
In short: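 Ratio of HepG2 CC50 (resazurin assay) to the highest EC50 among P. falciparum K1, HB3 and W2. Parasite EC50 values are means of two independent experiments, each run in duplicate.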

Plasmodium falciparum [9] = assay: Antimalarial activity against tightly synchronized Plasmodium falciparum K1 assessed as parasite stage accumulation index at schizonts stages at 10 uM treated at 6 to 30 hrs post-invasion by automated image mining based cytological profiling assay; format: functional, organism-based
Plasmodium falciparum [10] = assay: Antimalarial activity against tightly synchronized Plasmodium falciparum K1 assessed as parasite stage accumulation index at late ring stages at 10 uM treated at 6 to 30 hrs post-invasion by automated image mining based cytological profiling assay; format: functional, organism-based
[11] = Tmax in Sprague-Dawley rat at 1 mg/kg, ip; format: ADME, organism-based; set-up: dose 1 mg/kg, route intraperitoneal; details: in vivo
[12] = AUC in Sprague-Dawley rat at 5 mg/kg, ip; format: ADME, organism-based; set-up: dose 5 mg/kg, route intraperitoneal; details: plasma
[13] = Cmax in Sprague-Dawley rat at 5 mg/kg, ip; format: ADME, organism-based; set-up: dose 5 mg/kg, route intraperitoneal; details: in vivo
Plasmodium falciparum [14] = assay: Antimalarial activity against Plasmodium falciparum K1 by automated image mining based cytological profiling assay; format: functional, organism-based; in short: as §1
[15] = Cmax in Sprague-Dawley rat at 1 mg/kg, ip; format: ADME, organism-based; set-up: dose 1 mg/kg, route intraperitoneal; details: in vivo
[16] = Stability in mouse liver microsomes assessed as remaining compound level at 1 uM incubated for 5 mins in presence of NADPH measured after 30 mins by LC/MS/MS method; format: ADME; details: read-out: Stability
In short: (§3)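 Percent parent compound remaining after 30 min incubation with liver microsomes; n = 3.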

Plasmodium falciparum [17] = assay: Antimalarial activity against tightly synchronized Plasmodium falciparum K1 assessed as parasite stage accumulation index at early ring stages at 10 uM treated at 6 to 30 hrs post-invasion by automated image mining based cytological profiling assay; format: functional, organism-based
Plasmodium falciparum [18] = assay: Antimalarial activity against tightly synchronized Plasmodium falciparum K1 assessed as parasite stage accumulation index at trophozoites stages at 10 uM treated at 6 to 30 hrs post-invasion by automated image mining based cytological profiling assay; format: functional, organism-based
[19] = Stability in human liver microsomes assessed as remaining compound level at 1 uM incubated for 5 mins in presence of NADPH measured after 30 mins by LC/MS/MS method; format: ADME; details: read-out: Stability; in short: as §3
Plasmodium chabaudi [20] = assay: Antimalarial activity against Plasmodium chabaudi infected in BALB/c mouse assessed as reduction in parasitaemia level treated intraperitoneally on day 1 to day 3 post-infection measured on day 4 post-infection by Giemsa staining based light microscopy; format: functional; in short: as §2
Plasmodium chabaudi [21] = assay: Antimalarial activity against Plasmodium chabaudi infected in BALB/c mouse assessed as reduction in blood parasitaemia level at 3 to 30 mg/kg, ip treated on day 1 to day 3 post-infection measured on day 4 post-infection by Giemsa staining based light microscopy; format: functional, organism-based; in short: as §2

For `COc1ccc(CO[C@H]([C@H](OCc2ccc(OC)cc2)c2cnc(N(C)C)nc2)[C@@H](COC(c2ccccc2)(c2ccccc2)c2ccccc2)OS(C)(=O)=O)cc1`, the AUC [1] was 9790 ng·h/mL, the half-life [2] was 636 min and the EC50 (Plasmodium falciparum [3]) was 104 nM. For the same compound, the Tmax [4] was 1 h, the EC50 (Plasmodium falciparum [5]) was 104 nM and the inhibition (Plasmodium chabaudi [6]) was “Active”. For the same compound, the half-life [7] was 618 min, the selectivity ratio [8] was > 680 and the Activity (Plasmodium falciparum [9]) was “Active”. For the same compound, the Activity (Plasmodium falciparum [10]) was “Active”, the Tmax [11] was 1 h and the AUC [12] was 41300 ng·h/mL. The Cmax [13] was 12900 ng/mL, the EC50 (Plasmodium falciparum [14]) was 116 nM and the Cmax [15] was 1800 ng/mL. For the same compound, the remaining at 0.5 h, 1 µM [16] was 88.6%, the Activity (Plasmodium falciparum [17]) was “Active” and the Activity (Plasmodium falciparum [18]) was “Active”. The remaining at 30 min, 1 µM [19] was 88.1%, the inhibition (Plasmodium chabaudi [20]) was “Dose dependent effect” and the ED50 (Plasmodium chabaudi [20]; ip) was 0.32 mg/kg. The inhibition (Plasmodium chabaudi [21]) was “Active”.

From ChEMBL document CHEMBL3352416, “Discovery of carbohybrid-based 2-aminopyrimidine analogues as a new class of rapid-acting antimalarial agents using image-based cytological profiling assay” (J Med Chem, 2014)
